Results: ChEMBL document CHEMBL1649230, “Aryl rhodanines specifically inhibit staphylococcal and enterococcal biofilm formation” (Antimicrob Agents Chemother, 2009)
Converted amounts (≈) assume the structure as drawn.

Tested on: Staphylococcus aureus
Experiment: Antimicrobial activity against Staphylococcus aureus ATCC 35556 by M7-A7 method
Format: functional
Summary of the method: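 Planktonic MIC by CLSI M7-A7 broth microdilution. Twofold compound dilutions made in DMSO at 50× final concentration and added to plates before inoculation; 2% DMSO final.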

`O=C(N[C@H](CO)[C@H](O)c1ccc([N+](=O)[O-])cc1)C(Cl)Cl` [CHLORAMPHENICOL] was tested, and the MIC was 1 µg/mL (≈ 3.09 µM).
